Drawing on ChEMBL document CHEMBL1132593, “Structure-activity relationships of pyrazole derivatives as cannabinoid receptor antagonists” (J Med Chem, 1999), this text covers Ki, Ratio and Kd for 19 molecules.

One test addresses Cannabinoid receptor 2 (Mus musculus, UniProt P47936). As to the kind of experiment: Binding affinity against Cannabinoid receptor 2 in mouse spleen. The test is classed as tissue-based. In outline:
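Membranes from frozen mouse spleen (CB2), about 50 μg, prepared in silanized tubes. Incubated 1 h at 30 °C in TME with 0.1% fatty-acid-free BSA, 0.8 nM [3H]2 and varying ligand concentrations. Filtration, four ice-cold washes with buffer containing 0.5% BSA, then scintillation counting. Nonspecific binding defined with 100 nM 2. Three independent experiments in duplicate, normalized to specific binding; 95% confidence limits.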

A further test has as its target Cannabinoid receptor 1 (Rattus norvegicus, UniProt P20272). As to the kind of experiment: Binding affinity against Cannabinoid receptor 1 in rat forebrain.
The target of test [1] is T1, Cannabinoid receptor (Homo sapiens) (UniProt P34972+P21554). As to the kind of experiment: Ratio of the binding affinities against rat CB1 to that of mouse CB2; activity value is 1:7.2. The format is protein assay.
T1 sequence (P21554 whole entry, looked up): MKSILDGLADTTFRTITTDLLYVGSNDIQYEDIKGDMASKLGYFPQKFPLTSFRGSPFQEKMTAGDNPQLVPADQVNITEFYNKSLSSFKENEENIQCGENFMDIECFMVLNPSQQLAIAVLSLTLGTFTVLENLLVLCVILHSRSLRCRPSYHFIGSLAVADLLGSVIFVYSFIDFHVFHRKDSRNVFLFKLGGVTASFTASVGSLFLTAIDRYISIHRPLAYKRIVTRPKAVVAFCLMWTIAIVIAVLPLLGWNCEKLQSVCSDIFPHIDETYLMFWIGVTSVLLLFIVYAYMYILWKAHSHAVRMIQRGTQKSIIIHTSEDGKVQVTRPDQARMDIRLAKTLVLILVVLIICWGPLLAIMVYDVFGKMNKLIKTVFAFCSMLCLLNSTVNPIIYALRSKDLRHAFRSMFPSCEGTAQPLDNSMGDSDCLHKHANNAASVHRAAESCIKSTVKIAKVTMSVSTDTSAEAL
T1 sequence (P34972 whole entry, looked up): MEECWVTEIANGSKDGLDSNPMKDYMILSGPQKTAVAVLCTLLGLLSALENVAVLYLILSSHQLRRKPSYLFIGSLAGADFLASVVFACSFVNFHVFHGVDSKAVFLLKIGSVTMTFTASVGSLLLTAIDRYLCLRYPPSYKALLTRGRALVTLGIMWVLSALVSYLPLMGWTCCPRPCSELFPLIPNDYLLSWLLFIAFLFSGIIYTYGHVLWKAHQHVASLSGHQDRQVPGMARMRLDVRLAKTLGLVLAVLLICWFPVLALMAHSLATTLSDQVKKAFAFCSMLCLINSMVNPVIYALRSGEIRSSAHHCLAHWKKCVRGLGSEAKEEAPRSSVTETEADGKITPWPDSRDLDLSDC
For test [2], the species on record is Mus musculus. The test is described as follows: Dissociation constant [316(nM)] in mouse isolated vas deferens using the cannabinoid receptor agonist. The format is functional, organism-based. In a few lines:
(§1)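 Mouse isolated vas deferens. Antagonist tested at the stated concentration against WIN55,212-2 inhibition of electrically evoked contractions. Drugs dispersed in saline with two parts Tween 80 by weight, with Tween 80 as the reference. Dose ratio (95% confidence limits) from a symmetrical 2+2 dose parallel line assay. Kd from (x−1) = B/Kd.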

Test [3] is filed under the species Cavia porcellus. The test is described as follows: Dissociation constant [1000(nM)] in myenteric plexus-longitudinal muscle of guinea pig small intestine using the cannabinoid receptor agonist. The test is classed as functional, organism-based. In a few lines:
(§2)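 Guinea pig small intestine myenteric plexus-longitudinal muscle. Antagonist tested at the stated concentration against WIN55,212-2 inhibition of electrically evoked contractions. Drugs mixed with two parts Tween 80 by weight and dispersed in saline; Tween 80 served as the reference. Dose ratio from a symmetrical (2+2) dose parallel line assay on the steepest part of the curve. Kd = B/(x−1).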

Test [4] deals with Cannabinoid receptor CB1 (Rattus norvegicus) and CB2 (Mus musculus). As to the kind of experiment: Ratio of the binding affinities against rat CB1 to that of mouse CB2; activity value is 1:2.7.
The species named for test [5] is Mus musculus. The test is described as follows: Dissociation constant [31.6(nM)] in mouse isolated vas deferens using the cannabinoid receptor agonist. The format is functional, organism-based. In a few lines: as §1
The species entered for test [6] is Cavia porcellus. The test is described as follows: Dissociation constant [100(nM)] in myenteric plexus-longitudinal muscle of guinea pig small intestine using the cannabinoid receptor agonist. The test is classed as functional, organism-based. In outline: as §2
Test [7] relates to Cannabinoid receptor CB1 (Rattus norvegicus) and CB2 (Mus musculus). As to the kind of experiment: Ratio of the binding affinities against rat CB1 to that of mouse CB2; activity value is 1:37.
Test [8] is filed under the species Mus musculus. The test is described as follows: Dissociation constant [1000(nM)] in mouse isolated vas deferens using the cannabinoid receptor agonist. The format is functional, organism-based. In a few lines:
as §1

The target in test [9] is T1, Cannabinoid receptor (Homo sapiens). The test is described as follows: Ratio of the binding affinities against rat CB1 to that of mouse CB2; activity value is 1:17. The test is classed as protein assay.
The target is the same in test [10]. As to the kind of experiment: Ratio of the binding affinities against rat CB1 to that of mouse CB2; activity value is 1:85. The format is protein assay.

pKd, pKi: −log10 of the molar value.

Sequence of Cannabinoid receptor 2 (P47936 whole entry): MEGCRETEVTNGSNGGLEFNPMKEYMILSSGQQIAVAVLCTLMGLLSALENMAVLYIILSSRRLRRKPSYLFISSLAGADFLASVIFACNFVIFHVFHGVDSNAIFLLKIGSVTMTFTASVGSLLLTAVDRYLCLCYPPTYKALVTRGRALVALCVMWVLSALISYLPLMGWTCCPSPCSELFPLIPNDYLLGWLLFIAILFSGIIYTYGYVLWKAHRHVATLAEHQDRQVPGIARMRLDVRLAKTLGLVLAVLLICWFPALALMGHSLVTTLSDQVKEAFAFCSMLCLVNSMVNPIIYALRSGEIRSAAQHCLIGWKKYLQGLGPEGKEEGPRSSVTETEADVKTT
Sequence of Cannabinoid receptor 1 (P20272 whole entry): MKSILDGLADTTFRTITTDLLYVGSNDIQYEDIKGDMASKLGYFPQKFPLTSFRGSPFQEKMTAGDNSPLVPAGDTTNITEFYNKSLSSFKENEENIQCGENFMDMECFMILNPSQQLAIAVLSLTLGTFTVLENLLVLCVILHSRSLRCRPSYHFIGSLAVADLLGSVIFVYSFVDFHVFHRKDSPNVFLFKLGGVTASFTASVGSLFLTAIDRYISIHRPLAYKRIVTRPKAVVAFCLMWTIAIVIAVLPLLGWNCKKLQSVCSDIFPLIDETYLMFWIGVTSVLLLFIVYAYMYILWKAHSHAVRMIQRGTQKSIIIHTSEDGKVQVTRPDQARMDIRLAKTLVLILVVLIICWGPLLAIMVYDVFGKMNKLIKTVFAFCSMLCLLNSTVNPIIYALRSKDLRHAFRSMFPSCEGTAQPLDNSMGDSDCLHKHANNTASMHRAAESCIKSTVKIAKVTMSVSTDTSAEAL

What is called pKi is −log10 of the Ki, conventionally taken in molar units. As to `Cc1c(C(=O)NCCO)nn(-c2ccc(Cl)cc2Cl)c1-c1ccc(Br)cc1`, the results for the pKi on Cannabinoid receptor 2 and at Cannabinoid receptor 1 were 4.72 and 5.95, respectively.
`Cc1c(C(=O)NC2CCCCC2)nn(-c2ccc(Cl)cc2Cl)c1-c1ccc(Br)cc1`: the Ratio in test [1] was found to be 87. The pKi was 6.00 at Cannabinoid receptor 2 and 7.93 on Cannabinoid receptor 1.
As for `CCc1c(C)c(C(=O)NN2CCCCC2)nn1-c1ccc(Cl)cc1Cl`, the pKi on Cannabinoid receptor 2 is 6.13; at Cannabinoid receptor 1, 6.74.
The pKd is the negative decadic logarithm of the Kd, by convention in mol/L. With `Cc1c(C(=O)NN2CCCCC2)nn(-c2ccc(Cl)cc2Cl)c1-c1ccc([N+](=O)[O-])cc1`, the pKd was 8.27 in the test listed under Mus musculus [2] and 8.54 in the test filed under Cavia porcellus [3]. Also, the values for the pKi on Cannabinoid receptor 2 and on Cannabinoid receptor 1 were 6.60 and 7.24, respectively.
As to `Cc1c(C(=O)NN2CCCCC2)nn(-c2ccc(Cl)cc2Cl)c1-c1ccccc1[N+](=O)[O-]`, the figures for the pKd in the test filed under Mus musculus [2] and in the test listed under Cavia porcellus [3] were 7.60 and 8.22, respectively. In addition, the Ratio in test [4] stood at 2.7. Moreover, the pKi at Cannabinoid receptor 2 is 6.16; at Cannabinoid receptor 1, 6.59.
For `Cc1c(C(=O)NN2CCCCC2)nn(-c2ccc(Cl)cc2Cl)c1-c1ccc(Cl)cc1` [RIMONABANT], the pKd was 8.70 in the test listed under Mus musculus [5] and 9.60 in the test listed under Cavia porcellus [6].
In the same order, the values of `Cc1c(C(=O)NN2CCCCC2)nn(-c2ccc(Cl)cc2Cl)c1-c1ccc(I)cc1` are 9.30 and 9.66.
For `Cc1c(C(=O)N2CCCCC2)nn(-c2ccc(Cl)cc2Cl)c1-c1ccc(Br)cc1`, the pKi was 5.34 on Cannabinoid receptor 2 and 6.90 at Cannabinoid receptor 1. For the same molecule, the Ratio in test [7] turned out to be 37. The pKd was 8.33 in the test filed under Cavia porcellus [3] and 6.76 in the test filed under Mus musculus [8].
Regarding `Cc1c(C(=O)NN2CCCCC2)nn(-c2ccc(Cl)cc2Cl)c1-c1ccc(N)cc1`, the negative logarithm of the Kd (pKd) is 7.37 in the test listed under Mus musculus [2] and 8.58 in the test listed under Cavia porcellus [6]. In addition, the values for the pKi on Cannabinoid receptor 2 and on Cannabinoid receptor 1 were 6.02 and 7.09, respectively.
In the case of `Cc1c(C(=O)NN2CCCCC2)nn(-c2ccc(Cl)cc2Cl)c1-c1ccccc1N`, the Ratio in test [4] was found to be 2.7. The values for the pKi at Cannabinoid receptor 2 and at Cannabinoid receptor 1 were 6.03 and 6.46, respectively. The negative logarithm of the Kd (pKd) was 7.95 in the test filed under Cavia porcellus [6] and 6.93 in the test filed under Mus musculus [8].
`Cc1c(C(=O)Nc2ccccc2)nn(-c2ccc(Cl)cc2Cl)c1-c1ccc(Br)cc1`: the results for the pKi at Cannabinoid receptor 2 and at Cannabinoid receptor 1 were 5.17 and 7.51, respectively. The Ratio in test [9] was determined as 217.
Turning to `Cc1c(C(=O)NN2CCCCC2)nn(-c2ccc(Cl)cc2Cl)c1-c1ccc(Br)cc1`, the figures for the pKd in the test filed under Mus musculus [5] and in the test filed under Cavia porcellus [6] were 8.58 and 9.49, respectively. The pKi was 5.84 at Cannabinoid receptor 2 and 7.77 on Cannabinoid receptor 1. In test [10], the Ratio was determined as 85.
`Cc1c(C(=O)N(C)C2CCCCC2)nn(-c2ccc(Cl)cc2Cl)c1-c1ccc(Br)cc1`: the negative logarithm of the Ki (pKi) was 5.90 at Cannabinoid receptor 2 and 7.12 at Cannabinoid receptor 1.
In the case of `Cc1c(C(=O)NN2CCCCCC2)nn(-c2ccc(Cl)cc2Cl)c1-c1ccc(Br)cc1`, the figures for the pKd in the test filed under Mus musculus [2] and in the test filed under Cavia porcellus [3] were 8.17 and 9.42, respectively. For the same molecule, the pKi at Cannabinoid receptor 2 was 6.67; at Cannabinoid receptor 1 it was 8.11. Further, the Ratio in test [10] is 28.
For the molecule `Cc1c(C(=O)N2CCN(C)CC2)nn(-c2ccc(Cl)cc2Cl)c1-c1ccc(Br)cc1`, the pKi at Cannabinoid receptor 2 was 5.63; on Cannabinoid receptor 1, 6.49. The figures for the negative-log Kd (pKd) in the test listed under Cavia porcellus [3] and in the test listed under Mus musculus [8] were 7.91 and 6.49, respectively.
In the case of `Cc1c(C(=O)NN2CCCCC2)nn(-c2ccc(Cl)cc2Cl)c1-c1ccccc1I`, the negative logarithm of the Kd (pKd) in the test listed under Mus musculus [5] was 8.11; in the test filed under Cavia porcellus [3], 8.23. Moreover, the values for the pKi on Cannabinoid receptor 2 and on Cannabinoid receptor 1 were 6.24 and 7.27, respectively.
Regarding `Cc1c(C(=O)NN2CCCCC2)nn(-c2ccc(Cl)cc2Cl)c1-c1ccccc1`, the pKd in the test listed under Mus musculus [2] is 7.55; in the test listed under Cavia porcellus [3] it was 8.15. The pKi at Cannabinoid receptor 2 is 6.66.
Take `Cc1c(C(=O)NN2CCOCC2)nn(-c2ccc(Cl)cc2Cl)c1-c1ccc(Br)cc1`: the pKi on Cannabinoid receptor 2 was 5.61; on Cannabinoid receptor 1 it was 7.27.
Molecule `Cc1c(C(=O)NN2CCCCC2)nn(-c2ccc(Cl)cc2)c1-c1ccc(Cl)cc1` had a pKi on Cannabinoid receptor 2 of 6.08.
